Laboratory results: ChEMBL document CHEMBL1255417, “Correlation between in vitro activity of posaconazole and in vivo efficacy against Rhizopus oryzae infection in mice” (Antimicrob Agents Chemother, 2010)
Values after ≈ are worked out from the molar mass of the structure shown. Active and inactive are the calls of the source. No cut-off for these calls is given here.

Key:
Rhizopus arrhizus [1] = experiment: Antifungal activity against drug-susceptible Rhizopus oryzae UTHSC 04-443 by broth microdilution method; format: functional
How it was run: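 CLSI broth microdilution for filamentous fungi (M38-A2); MIC recorded in µg/ml against clinical isolates; breakpoints applied at 24 h.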

Rhizopus arrhizus [2] = experiment: Antifungal activity against drug-susceptible Rhizopus oryzae UTHSC 02-439 by broth microdilution method; format: functional
How it was run: (§1)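 Broth microdilution MIC in µg/ml, run per the CLSI (formerly NCCLS) guideline for filamentous fungi, M38-A2.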

Rhizopus arrhizus [3] = experiment: Antifungal activity against drug-susceptible Rhizopus oryzae UTHSC 05-3580 by broth microdilution method; format: functional
How it was run: (§2)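 Posaconazole MIC in ug/ml, determined by broth microdilution following the CLSI guidelines for moulds (M38-A2).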

Rhizopus arrhizus [4] = experiment: Antifungal activity against drug-susceptible Rhizopus oryzae UTHSC 06-2457 by broth microdilution method; format: functional; how it was run: as §2
Rhizopus arrhizus [5] = experiment: Antifungal activity against drug-intermediate Rhizopus oryzae UTHSC 07-365 infected in OF1 mouse assessed as reduction in brain fungal load at 10-30 mg/kg, po bid treated 24 hrs after fungal infection; format: functional, organism-based
How it was run: (§3)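 Tissue burden in immunosuppressed male OF1 mice, using cyclophosphamide 200 mg/kg i.p. plus 5-fluorouracil 150 mg/kg i.v. on day −1. Mice received 2 × 10^4 CFU i.v. by tail vein, then oral gavage at 10, 20 or 30 mg/kg BID from 24 h post-challenge, with ceftazidime cover; untreated controls. Groups of 10 were killed on day 4. Kidneys and brains were homogenized in 2 ml saline, serially diluted 10-fold, plated on PDA and counted after 24 h at 35°C.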

Rhizopus arrhizus [6] = experiment: Antifungal activity against drug-susceptible Rhizopus oryzae UTHSC 05-197 after 24 to 48 hrs; format: functional
How it was run: (§4)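 Minimum fungicidal concentration: 20 µl from each microdilution well showing complete inhibition (optically clear) plated on potato dextrose agar, incubated 35°C for 24 to 48 h; MFC taken as lowest drug concentration giving no growth.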

Rhizopus arrhizus [7] = experiment: Antifungal activity against drug-intermediate Rhizopus oryzae UTHSC 04-3109 after 24 to 48 hrs; format: functional
Rhizopus arrhizus [8] = experiment: Antifungal activity against drug-susceptible Rhizopus oryzae UTHSC 05-3111 by broth microdilution method; format: functional; how it was run: as §2
Rhizopus arrhizus [9] = experiment: Antifungal activity against drug-susceptible Rhizopus oryzae UTHSC 06-4133 by broth microdilution method; format: functional; how it was run: as §2
Rhizopus arrhizus [10] = experiment: Antifungal activity against drug-susceptible Rhizopus oryzae UTHSC 06-3827 by broth microdilution method; format: functional; how it was run: as §2
Rhizopus arrhizus [11] = experiment: Antifungal activity against drug-susceptible Rhizopus oryzae UTHSC 06-329 by broth microdilution method; format: functional; how it was run: as §2
Rhizopus arrhizus [12] = experiment: Antifungal activity against drug-susceptible Rhizopus oryzae UTHSC 04-2459 at 5 ug by disk diffusion assay; format: functional; conditions: read-out: DIZ
How it was run: (§5)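 Neo-Sensitabs tablet diffusion on Mueller-Hinton agar, following guidelines for molds; 9 mm tablets containing 5 µg posaconazole; inhibition zone diameter measured in mm; zone breakpoints applied at 24 h.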

Rhizopus arrhizus [13] = experiment: Antifungal activity against drug-susceptible Rhizopus oryzae UTHSC 06-3827 at 5 ug by disk diffusion assay; format: functional; conditions: read-out: DIZ
How it was run: (§6)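 Neo-Sensitabs tablet diffusion on Mueller-Hinton agar, run per the mould guidelines. Tablets are 9 mm in diameter and carry 5 ug posaconazole. The read-out is the inhibition zone diameter in mm.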

Rhizopus arrhizus [14] = experiment: Antifungal activity against drug-intermediate Rhizopus oryzae UTHSC 04-3109 infected in OF1 mouse assessed as reduction in kidney fungal load at 10-30 mg/kg, po bid treated 24 hrs after fungal infection; format: functional, organism-based; how it was run: as §3
Rhizopus arrhizus [15] = experiment: Antifungal activity against drug-susceptible Rhizopus oryzae UTHSC 06-2374 after 24 to 48 hrs; format: functional
How it was run: (§7)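 Minimum fungicidal concentration taken from the broth microdilution plates. From each well with complete inhibition (optically clear), 20 ul is plated on potato dextrose agar. Plates are incubated at 35°C for 24 to 48 h. The MFC is the lowest drug concentration giving no growth.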

Rhizopus arrhizus [16] = experiment: Antifungal activity against drug-susceptible Rhizopus oryzae UTHSC 06-4152 at 5 ug by disk diffusion assay; format: functional; conditions: read-out: DIZ; how it was run: as §6
Rhizopus arrhizus [17] = experiment: Antifungal activity against drug-susceptible Rhizopus oryzae UTHSC 03-1826 at 5 ug by disk diffusion assay; format: functional; conditions: read-out: DIZ
How it was run: (§8)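 Neo-Sensitabs tablet diffusion on Mueller-Hinton agar, following the guidelines for molds. Tablets were 9 mm in diameter and held 5 µg of drug. The read-out was inhibition zone diameter in mm.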

Rhizopus arrhizus [18] = experiment: Antifungal activity against drug-intermediate Rhizopus oryzae UTHSC 05-3032 at 5 ug by disk diffusion assay; format: functional; conditions: read-out: DIZ; how it was run: as §8
Rhizopus arrhizus [19] = experiment: Antifungal activity against drug-intermediate Rhizopus oryzae UTHSC 04-3109 infected in OF1 mouse assessed as reduction in brain fungal load at 10-30 mg/kg, po bid treated 24 hrs after fungal infection; format: functional, organism-based; how it was run: as §3
Rhizopus arrhizus [20] = experiment: Antifungal activity against drug-intermediate Rhizopus oryzae UTHSC 04-3109 by broth microdilution method; format: functional; how it was run: as §1
Rhizopus arrhizus [21] = experiment: Antifungal activity against drug-susceptible Rhizopus oryzae UTHSC 06-4035 after 24 to 48 hrs; format: functional; how it was run: as §7
Rhizopus arrhizus [22] = experiment: Antifungal activity against drug-susceptible Rhizopus oryzae UTHSC 04-278 after 24 to 48 hrs; format: functional; how it was run: as §4
Rhizopus arrhizus [23] = experiment: Antifungal activity against drug-susceptible Rhizopus oryzae UTHSC 06-3913 at 5 ug by disk diffusion assay; format: functional; conditions: read-out: DIZ; how it was run: as §6
Rhizopus arrhizus [24] = experiment: Antifungal activity against drug-susceptible Rhizopus oryzae UTHSC 06-1080 after 24 to 48 hrs; format: functional; how it was run: as §7
Rhizopus arrhizus [25] = experiment: Antifungal activity against drug-susceptible Rhizopus oryzae UTHSC 05-3132 at 5 ug by disk diffusion assay; format: functional; conditions: read-out: DIZ; how it was run: as §6
Rhizopus arrhizus [26] = experiment: Antifungal activity against drug-susceptible Rhizopus oryzae UTHSC 05-3132 after 24 to 48 hrs; format: functional; how it was run: as §7
Rhizopus arrhizus [27] = experiment: Antifungal activity against drug-susceptible Rhizopus oryzae UTHSC 02-2882 infected in OF1 mouse assessed as reduction in kidney fungal load at 10-30 mg/kg, po bid; format: functional, organism-based; how it was run: as §3
Rhizopus arrhizus [28] = experiment: Antifungal activity against drug-susceptible Rhizopus oryzae UTHSC 04-2159 after 24 to 48 hrs; format: functional; how it was run: as §4
Rhizopus arrhizus [29] = experiment: Antifungal activity against drug-intermediate Rhizopus oryzae UTHSC 05-3032 infected in OF1 mouse assessed as reduction in kidney fungal load at 10-30 mg/kg, po bid treated 24 hrs after fungal infection; format: functional, organism-based; how it was run: as §3
Rhizopus arrhizus [30] = experiment: Antifungal activity against drug-susceptible Rhizopus oryzae UTHSC 04-1613 at 5 ug by disk diffusion assay; format: functional; conditions: read-out: DIZ; how it was run: as §5
Rhizopus arrhizus [31] = experiment: Antifungal activity against drug-intermediate Rhizopus oryzae UTHSC 07-365 infected in OF1 mouse assessed as reduction in kidney fungal load at 10-30 mg/kg, po bid treated 24 hrs after fungal infection; format: functional, organism-based; how it was run: as §3
Rhizopus arrhizus [32] = experiment: Antifungal activity against drug-susceptible Rhizopus oryzae UTHSC 05-2975 by broth microdilution method; format: functional; how it was run: as §2
Rhizopus arrhizus [33] = experiment: Antifungal activity against drug-susceptible Rhizopus oryzae UTHSC 03-1826 after 24 to 48 hrs; format: functional
Rhizopus arrhizus [34] = experiment: Antifungal activity against drug-susceptible Rhizopus oryzae UTHSC 03-547 after 24 to 48 hrs; format: functional; how it was run: as §4
Rhizopus arrhizus [35] = experiment: Antifungal activity against drug-susceptible Rhizopus oryzae UTHSC 03-547 at 5 ug by disk diffusion assay; format: functional; conditions: read-out: DIZ; how it was run: as §5
Rhizopus arrhizus [36] = experiment: Antifungal activity against drug-susceptible Rhizopus oryzae UTHSC 05-2447 at 5 ug by disk diffusion assay; format: functional; conditions: read-out: DIZ; how it was run: as §5
Rhizopus arrhizus [37] = experiment: Antifungal activity against drug-susceptible Rhizopus oryzae infected in OF1 mouse assessed as mouse survival at 30 mg/kg, po bid treated 24 hrs after fungal infection; format: functional

CC[C@@H]([C@H](C)O)n1ncn(-c2ccc(N3CCN(c4ccc(OC[C@@H]5CO[C@@](Cn6cncn6)(c6ccc(F)cc6F)C5)cc4)CC3)cc2)c1=O [POSACONAZOLE] showed an MIC (Rhizopus arrhizus [1]) of 0.5 µg/mL (≈ 0.713 µM), an MIC (Rhizopus arrhizus [2]) of 0.25 µg/mL (≈ 0.357 µM) and an MIC (Rhizopus arrhizus [3]) of 0.5 µg/mL (≈ 0.713 µM). For the same compound, the MIC (Rhizopus arrhizus [4]) was 1 µg/mL (≈ 1.43 µM), the Activity (Rhizopus arrhizus [5]) was “inactive” and the MFC (Rhizopus arrhizus [6]) was 0.5 µg/mL (≈ 0.713 µM). For the same compound, the MFC (Rhizopus arrhizus [7]) was > 16 µg/mL, the MIC (Rhizopus arrhizus [8]) was 0.25 µg/mL (≈ 0.357 µM) and the MIC (Rhizopus arrhizus [9]) was 0.5 µg/mL (≈ 0.713 µM). For the same compound, the MIC (Rhizopus arrhizus [10]) was 1 µg/mL (≈ 1.43 µM), the MIC (Rhizopus arrhizus [11]) was 0.5 µg/mL (≈ 0.713 µM) and the zone of inhibition at 5 µg/disc (Rhizopus arrhizus [12]) was 18 mm. The zone of inhibition at 5 µg/disc (Rhizopus arrhizus [13]) was 18 mm, the Activity (Rhizopus arrhizus [14]) was “Active” and the MFC (Rhizopus arrhizus [15]) was 1 µg/mL (≈ 1.43 µM). For the same compound, the zone of inhibition at 5 µg/disc (Rhizopus arrhizus [16]) was 22 mm, the zone of inhibition at 5 µg/disc (Rhizopus arrhizus [17]) was 18 mm and the zone of inhibition at 5 µg/disc (Rhizopus arrhizus [18]) was 14 mm. For the same compound, the Activity (Rhizopus arrhizus [19]) was “inactive”, the MIC (Rhizopus arrhizus [20]) was 2 µg/mL (≈ 2.85 µM) and the MFC (Rhizopus arrhizus [21]) was 0.5 µg/mL (≈ 0.713 µM). For the same compound, the MFC (Rhizopus arrhizus [22]) was > 16 µg/mL, the zone of inhibition at 5 µg/disc (Rhizopus arrhizus [23]) was 20 mm and the MFC (Rhizopus arrhizus [24]) was > 16 µg/mL. The zone of inhibition at 5 µg/disc (Rhizopus arrhizus [25]) was 20 mm, the MFC (Rhizopus arrhizus [26]) was 0.5 µg/mL (≈ 0.713 µM) and the Activity (Rhizopus arrhizus [27]) was “Active”. For the same compound, the MFC (Rhizopus arrhizus [28]) was 1 µg/mL (≈ 1.43 µM), the Activity (Rhizopus arrhizus [29]) was “inactive” and the zone of inhibition at 5 µg/disc (Rhizopus arrhizus [30]) was 22 mm. For the same compound, the Activity (Rhizopus arrhizus [31]) was “Active”, the MIC (Rhizopus arrhizus [32]) was 1 µg/mL (≈ 1.43 µM) and the MFC (Rhizopus arrhizus [33]) was 0.5 µg/mL (≈ 0.713 µM). The MFC (Rhizopus arrhizus [34]) was 0.5 µg/mL (≈ 0.713 µM), the zone of inhibition at 5 µg/disc (Rhizopus arrhizus [35]) was 25 mm and the zone of inhibition at 5 µg/disc (Rhizopus arrhizus [36]) was 17 mm. For the same compound, the Activity (Rhizopus arrhizus [37]) was 30%.
